Measured values: ChEMBL document CHEMBL1132236, “Synthesis and pharmacology of the baclofen homologues 5-amino-4-(4-chlorophenyl)pentanoic acid and the R- and S-enantiomers of 5-amino-3-(4-chlorophenyl)pentanoic acid” (J Med Chem, 1999)
Calls of active or inactive are those of the source. The calls are words filed in the database; no cut-off is given here.

Legend:
GABA B receptor = GABA B receptor (Rattus norvegicus, UniProt O88871+Q9Z0U4); assay: Displacement of [3H]GABA from Gamma-aminobutyric acid type B receptor; format: protein-complex assay
Method in brief: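 Rat brain synaptic membranes (male Sprague-Dawley), washed repeatedly in 5 mM Tris-HCl pH 7.1. 0.5 mg protein incubated with 50 nM [3H]GABA plus 20 µM isoguvacine in 50 mM Tris-HCl pH 7.4 with 2.5 mM CaCl2, 45 min at 24 °C. GF/B filtration, scintillation counting.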

Cavia porcellus [1] = species on record: Cavia porcellus; assay: The compound was tested for inhibition of electrically evoked muscle contractions in isolated longitudinal guinea pig ileum muscle; format: functional
Method in brief: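 Guinea pig ileum longitudinal muscle strips with myenteric plexus (Paton–Zar) held in Krebs-bicarbonate gassed 5% CO2/95% O2 at 37 °C. After 60 min equilibration, stimulated at 0.1 Hz, 5 ms, 100 V. Isometric contractions recorded, inhibition taken relative to maximal inhibition. EC50 fitted with Hill equation. 20–30 min recovery between curves. At least four preparations from two animals.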

Cavia porcellus [2] = species on record: Cavia porcellus; assay: Sensitivity towards CGP-35348 in isolated longitudinal guinea pig ileum muscle; sensitive; format: functional
[3] = molecular target: GABA-A receptor; anion channel; assay: Inhibition of [3H]muscimol binding to Gamma-aminobutyric acid A (GABA-A) receptor of rat brain membranes; format: cell membranes, Membrane
Method in brief: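 Male Sprague-Dawley rat brain synaptic membranes, washed repeatedly, resuspended at 1 mg/mL in 50 mM Tris-HCl pH 7.4. Incubated with 10 nM [3H]muscimol for 1 h at 20 °C, competitor 10^-10 to 10^-3 M. Nonspecific binding defined with 1 mM GABA. GF/B filtration, liquid scintillation counting.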

Cavia porcellus [4] = species on record: Cavia porcellus; assay: Sensitivity towards CGP-35348 in isolated longitudinal guinea pig ileum muscle; Sensitive; format: functional

Chain of GABA B receptor (Q9Z0U4 whole entry): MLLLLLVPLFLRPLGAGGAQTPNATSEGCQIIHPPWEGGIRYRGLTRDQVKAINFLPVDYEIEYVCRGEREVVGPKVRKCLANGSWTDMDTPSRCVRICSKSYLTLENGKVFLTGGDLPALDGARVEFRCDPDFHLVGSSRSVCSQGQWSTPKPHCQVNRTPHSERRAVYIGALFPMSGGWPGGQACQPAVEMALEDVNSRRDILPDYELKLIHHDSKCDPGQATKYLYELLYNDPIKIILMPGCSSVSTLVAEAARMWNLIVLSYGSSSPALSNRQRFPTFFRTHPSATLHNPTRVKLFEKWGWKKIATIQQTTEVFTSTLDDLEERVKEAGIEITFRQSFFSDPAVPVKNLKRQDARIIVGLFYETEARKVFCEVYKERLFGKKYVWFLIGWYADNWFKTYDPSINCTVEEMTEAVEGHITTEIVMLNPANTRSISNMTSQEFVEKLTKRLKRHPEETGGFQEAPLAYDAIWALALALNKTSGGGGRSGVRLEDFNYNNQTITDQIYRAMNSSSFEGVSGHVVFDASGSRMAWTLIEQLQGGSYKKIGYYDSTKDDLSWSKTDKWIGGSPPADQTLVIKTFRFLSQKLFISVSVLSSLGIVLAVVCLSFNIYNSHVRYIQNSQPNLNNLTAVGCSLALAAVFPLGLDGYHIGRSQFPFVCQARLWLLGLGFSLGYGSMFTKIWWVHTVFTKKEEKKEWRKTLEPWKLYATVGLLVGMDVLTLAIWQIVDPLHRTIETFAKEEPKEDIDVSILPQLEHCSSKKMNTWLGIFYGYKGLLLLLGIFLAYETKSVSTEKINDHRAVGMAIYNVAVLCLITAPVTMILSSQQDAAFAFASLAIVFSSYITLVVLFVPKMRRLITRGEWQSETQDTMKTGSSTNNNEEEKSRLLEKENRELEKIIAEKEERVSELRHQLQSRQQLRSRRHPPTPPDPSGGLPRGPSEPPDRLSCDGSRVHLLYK
Chain of GABA B receptor (O88871 whole entry): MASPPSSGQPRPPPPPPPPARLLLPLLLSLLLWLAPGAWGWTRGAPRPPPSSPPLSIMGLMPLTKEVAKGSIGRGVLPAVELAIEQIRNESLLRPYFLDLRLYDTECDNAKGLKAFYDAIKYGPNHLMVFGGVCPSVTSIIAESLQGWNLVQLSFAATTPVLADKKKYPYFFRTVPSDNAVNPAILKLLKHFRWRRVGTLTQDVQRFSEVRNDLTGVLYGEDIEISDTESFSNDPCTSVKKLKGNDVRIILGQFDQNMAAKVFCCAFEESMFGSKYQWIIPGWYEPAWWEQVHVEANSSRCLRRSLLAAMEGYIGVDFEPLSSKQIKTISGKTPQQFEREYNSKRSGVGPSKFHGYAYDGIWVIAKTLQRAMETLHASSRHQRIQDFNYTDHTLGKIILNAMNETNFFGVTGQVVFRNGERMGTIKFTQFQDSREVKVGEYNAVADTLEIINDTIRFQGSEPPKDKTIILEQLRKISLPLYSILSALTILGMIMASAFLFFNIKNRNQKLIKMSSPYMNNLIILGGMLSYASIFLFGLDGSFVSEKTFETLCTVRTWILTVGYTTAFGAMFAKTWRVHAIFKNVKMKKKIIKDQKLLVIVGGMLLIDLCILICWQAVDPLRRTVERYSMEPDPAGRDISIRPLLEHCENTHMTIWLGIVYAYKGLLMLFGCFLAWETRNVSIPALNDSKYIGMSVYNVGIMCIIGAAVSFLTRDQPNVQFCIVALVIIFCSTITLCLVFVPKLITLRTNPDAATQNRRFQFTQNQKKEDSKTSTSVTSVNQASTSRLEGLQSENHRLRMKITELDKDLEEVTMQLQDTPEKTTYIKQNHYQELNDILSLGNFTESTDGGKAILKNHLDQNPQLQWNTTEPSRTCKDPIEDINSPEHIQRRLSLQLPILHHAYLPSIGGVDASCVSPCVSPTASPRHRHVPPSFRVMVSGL

## NCC[C@@H](CC(=O)O)c1ccc(Cl)cc1
GABA B receptor
  IC50: > 0.14 µM
Cavia porcellus [1]
  EC50: 310 µM
Cavia porcellus [2]
  Sensitivity: inactive
[3]
  IC50: > 100 µM

## NC[C@@H](CC(=O)O)c1ccc(Cl)cc1
Cavia porcellus [1]
  EC50: 3300 µM
[3]
  IC50: > 100 µM

## NCC[C@H](CC(=O)O)c1ccc(Cl)cc1
GABA B receptor
  IC50: 7.4 µM
Cavia porcellus [1]
  EC50: 11 µM
Cavia porcellus [4]
  Sensitivity: inactive
[3]
  IC50: > 100 µM

## NC[C@H](CC(=O)O)c1ccc(Cl)cc1 [ARBACLOFEN]
Cavia porcellus [1]
  EC50: 11 µM
Cavia porcellus [4]
  Sensitivity: Active
[3]
  IC50: > 100 µM

## NCC(CCC(=O)O)c1ccc(Cl)cc1 (stereo unspecified)
GABA B receptor
  IC50: > 0.14 µM
Cavia porcellus [1]
  EC50: > 3000 µM
[3]
  IC50: > 100 µM
